According to ChEMBL document CHEMBL2413060, “Synthesis, biological evaluation and molecular docking studies of some pyrimidine derivatives” (2013):

Tests used:
Assay type in all cases: functional
MDA-MB-468 [1] = experiment: Cytotoxicity against human MDA-MB-468 cells
Procedure, shortened: (§1)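 Five-dose in vitro screen on the full sixty human tumour cell line panel. Three response parameters derived per cell line: GI50, TGI and LC50, given in μM.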

Staphylococcus aureus = experiment: Antibacterial activity against Staphylococcus aureus ATCC 6538P assessed as diameter of inhibition zone at 1 mg/ml after 24 hrs by cup diffusion method (reference value: 15 mm); settings: read-out: DIZ
SF-539 = experiment: Cytotoxicity against human SF539 cells; procedure, shortened: as §1
BT-549 [2] = experiment: Cytotoxicity against human BT549 cells assessed as growth inhibition at 10 uM; settings: read-out: GI
MCF7 [3] = experiment: Cytotoxicity against human MCF7 cells; procedure, shortened: as §1
NCI-H226 = experiment: Cytotoxicity against human NCI-H226 cells; procedure, shortened: as §1
MCF7 [4] = experiment: Cytotoxicity against human MCF7 cells assessed as growth inhibition at 10 uM; settings: read-out: GI
Procedure, shortened: (§2)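 Single-dose screen on human tumour cell lines. Growth of treated cells is expressed as percent of untreated growth, plotted as a mean graph, and reported as percent growth inhibition.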

A498 = experiment: Cytotoxicity against human A498 cells assessed as growth inhibition at 10 uM; settings: read-out: GI
MDA-MB-468 [5] = experiment: Cytotoxicity against human MDA-MB-468 cells assessed as growth inhibition at 10 uM; settings: read-out: GI; procedure, shortened: as §2
M14 = experiment: Cytotoxicity against human M14 cells
SF-295 [6] = experiment: Cytotoxicity against human SF295 cells assessed as growth inhibition at 10 uM; settings: read-out: GI; procedure, shortened: as §2
MDA-MB-231 = experiment: Cytotoxicity against human MDA-MB-231 cells; procedure, shortened: as §1
RXF 393 = experiment: Cytotoxicity against human RXF393 cells assessed as growth inhibition at 10 uM; settings: read-out: GI; procedure, shortened: as §2
BT-549 [7] = experiment: Cytotoxicity against human BT549 cells
CAKI-1 = experiment: Cytotoxicity against human Caki1 cells
TK-10 = experiment: Cytotoxicity against human TK10 cells
Procedure, shortened: (§3)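 Five-dose in vitro screen across the full sixty-cell human tumour line panel. Three response parameters were derived from the dose-response data: GI50, TGI and LC50, expressed in μM/l.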

Pseudomonas aeruginosa = experiment: Antibacterial activity against Pseudomonas aeruginosa ATCC 9027 assessed as diameter of inhibition zone at 1 mg/ml after 24 hrs by cup diffusion method (reference value: 16 mm); settings: ATCC 9027, 24 h, read-out: DIZ
SK-OV-3 = experiment: Cytotoxicity against human SKOV3 cells assessed as growth inhibition at 10 uM; settings: read-out: GI; procedure, shortened: as §2
HOP-62 = experiment: Cytotoxicity against human HOP62 cells assessed as growth inhibition at 10 uM; settings: read-out: GI
SW-620 = experiment: Cytotoxicity against human SW620 cells; procedure, shortened: as §1
T47D = experiment: Cytotoxicity against human T47D cells; procedure, shortened: as §1
UACC-257 = experiment: Cytotoxicity against human UACC257 cells; procedure, shortened: as §3
HT-29 = experiment: Cytotoxicity against human HT-29 cells
SN12C = experiment: Cytotoxicity against human SN12C cells; procedure, shortened: as §1
SF-295 [8] = experiment: Cytotoxicity against human SF295 cells; procedure, shortened: as §1
NCI-H322M = experiment: Cytotoxicity against human NCI-H322M cells; procedure, shortened: as §1
Malme-3M = experiment: Cytotoxicity against human MALME-3M cells assessed as growth inhibition at 10 uM; settings: read-out: GI
SK-MEL-28 = experiment: Cytotoxicity against human SK-MEL-28 cells; procedure, shortened: as §1
HCT-116 = experiment: Cytotoxicity against human HCT116 cells
UO-31 = experiment: Cytotoxicity against human UO31 cells assessed as growth inhibition at 10 uM; settings: read-out: GI
Procedure, shortened: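 Single-dose screen in a sixty-cell human tumour line panel; percent growth of treated cells relative to untreated was read and reported as percentage growth inhibition, shown as a mean graph. Compounds meeting the threshold inhibition criteria went on to five-dose testing.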

HL-60(TB) = experiment: Cytotoxicity against human HL-60(TB) cells
Procedure, shortened: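 Run in the sixty human tumour cell line panel. The primary screen reports percent growth of treated cells, expressed as percentage growth inhibition. Compounds meeting the threshold inhibition criteria go on to the full-panel 5-dose assay, which gives three response parameters (GI50, TGI, LC50) in μM.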

NCI-H23 = experiment: Cytotoxicity against human NCI-H23 cells; procedure, shortened: as §1
SF-268 = experiment: Cytotoxicity against human SF268 cells; procedure, shortened: as §1
Shigella flexneri = experiment: Antibacterial activity against Shigella flexneri ATCC 15391 assessed as diameter of inhibition zone at 1 mg/ml after 24 hrs by cup diffusion method (reference value: 17 mm); settings: ATCC 15391, 24 h, read-out: DIZ
SK-MEL-5 = experiment: Cytotoxicity against human SK-MEL-5 cells; procedure, shortened: as §1
SR = experiment: Cytotoxicity against human SR cells; procedure, shortened: as §1
OVCAR-4 = experiment: Cytotoxicity against human OVCAR4 cells; procedure, shortened: as §1
OVCAR-3 = experiment: Cytotoxicity against human OVCAR3 cells; procedure, shortened: as §1
IGROV-1 = experiment: Cytotoxicity against human IGROV1 cells assessed as growth inhibition at 10 uM; settings: read-out: GI
CCRF-CEM = experiment: Cytotoxicity against human CCRF-CEM cells
NCI-H522 = experiment: Cytotoxicity against human NCI-H522 cells assessed as growth inhibition at 10 uM; settings: read-out: GI; procedure, shortened: as §2
[9] = read-out: LC50 (the source's name)

Work on `N#Cc1c(-c2ccccc2)nc(SCC2CO2)nc1N1CCOCC1` (stereo not drawn) yielded a GI50 (MDA-MB-468 [1]) of 4.82 µM, a TGI (MDA-MB-468 [1]) greater than 100 µM and a CC50 (MDA-MB-468 [1]; [9]) greater than 100 µM. For the same compound, the zone of inhibition at 1000 µg/mL (Staphylococcus aureus) was 15 mm, the GI50 (SF-539) was 19.8 µM and the TGI (SF-539) was greater than 100 µM. It also gave a CC50 (SF-539; [9]) greater than 100 µM, an inhibition of growth at 10 µM (BT-549 [2]) of 88.6% and a GI50 (MCF7 [3]) of 3.92 µM. For the same compound, the TGI (MCF7 [3]) was greater than 100 µM, the CC50 (MCF7 [3]; [9]) was greater than 100 µM and the GI50 (NCI-H226) was 10.1 µM. It also gave a TGI (NCI-H226) greater than 100 µM, a CC50 (NCI-H226; [9]) greater than 100 µM and an inhibition of growth at 10 µM (MCF7 [4]) of 55.2%. For the same compound, the inhibition of growth at 10 µM (A498) was 115%, the inhibition of growth at 10 µM (MDA-MB-468 [5]) was 44.1% and the GI50 (M14) was 11.9 µM. The TGI (M14) was greater than 100 µM, the CC50 (M14; [9]) was greater than 100 µM and the inhibition of growth at 10 µM (SF-295 [6]) was 90.9%. It also gave a GI50 (MDA-MB-231) of 10 µM, a TGI (MDA-MB-231) greater than 100 µM and a CC50 (MDA-MB-231; [9]) greater than 100 µM. For the same compound, the inhibition of growth at 10 µM (RXF 393) was 68.5%, the GI50 (BT-549 [7]) was 3.22 µM and the TGI (BT-549 [7]) was greater than 100 µM. The CC50 (BT-549 [7]; [9]) was greater than 100 µM, the GI50 (CAKI-1) was 0.635 µM and the TGI (CAKI-1) was 31.4 µM. It also gave a CC50 (CAKI-1; [9]) greater than 100 µM, a GI50 (TK-10) of 4.63 µM and a TGI (TK-10) greater than 100 µM. It also gave a CC50 (TK-10; [9]) greater than 100 µM, a zone of inhibition at 1000 µg/mL (Pseudomonas aeruginosa) of 17 mm and an inhibition of growth at 10 µM (SK-OV-3) of 71.9%. For the same compound, the inhibition of growth at 10 µM (HOP-62) was 45.7%, the GI50 (SW-620) was 25 µM and the TGI (SW-620) was greater than 100 µM. For the same compound, the CC50 (SW-620; [9]) was greater than 100 µM, the GI50 (T47D) was 3.59 µM and the TGI (T47D) was 22.5 µM. For the same compound, the CC50 (T47D; [9]) was greater than 100 µM, the GI50 (UACC-257) was 50.7 µM and the TGI (UACC-257) was greater than 100 µM. For the same compound, the CC50 (UACC-257; [9]) was greater than 100 µM, the GI50 (HT-29) was 36.8 µM and the TGI (HT-29) was greater than 100 µM. It also gave a CC50 (HT-29; [9]) greater than 100 µM, a GI50 (SN12C) of 16.4 µM and a TGI (SN12C) greater than 100 µM. It also gave a CC50 (SN12C; [9]) greater than 100 µM, a GI50 (SF-295 [8]) of 1.46 µM and a TGI (SF-295 [8]) of 20.4 µM. The CC50 (SF-295 [8]; [9]) was greater than 100 µM, the GI50 (NCI-H322M) was 8.31 µM and the TGI (NCI-H322M) was greater than 100 µM. The CC50 (NCI-H322M; [9]) was greater than 100 µM, the inhibition of growth at 10 µM (Malme-3M) was 74.3% and the GI50 (SK-MEL-28) was 5.45 µM. It also gave a TGI (SK-MEL-28) of 98.3 µM, a CC50 (SK-MEL-28; [9]) greater than 100 µM and a GI50 (HCT-116) of 18.4 µM. The TGI (HCT-116) was greater than 100 µM, the CC50 (HCT-116; [9]) was greater than 100 µM and the inhibition of growth at 10 µM (UO-31) was 70.5%. The GI50 (HL-60(TB)) was 34.1 µM, the TGI (HL-60(TB)) was greater than 100 µM and the CC50 (HL-60(TB); [9]) was greater than 100 µM. The GI50 (NCI-H23) was 4.48 µM, the TGI (NCI-H23) was greater than 100 µM and the CC50 (NCI-H23; [9]) was greater than 100 µM. For the same compound, the GI50 (SF-268) was 13 µM, the TGI (SF-268) was greater than 100 µM and the CC50 (SF-268; [9]) was greater than 100 µM. For the same compound, the zone of inhibition at 1000 µg/mL (Shigella flexneri) was 18 mm, the GI50 (SK-MEL-5) was 17 µM and the TGI (SK-MEL-5) was greater than 100 µM. The CC50 (SK-MEL-5; [9]) was greater than 100 µM, the GI50 (SR) was 33.3 µM and the TGI (SR) was greater than 100 µM. For the same compound, the CC50 (SR; [9]) was greater than 100 µM, the GI50 (OVCAR-4) was 85.1 µM and the TGI (OVCAR-4) was greater than 100 µM. The CC50 (OVCAR-4; [9]) was greater than 100 µM, the GI50 (OVCAR-3) was 4.19 µM and the TGI (OVCAR-3) was 47.8 µM. The CC50 (OVCAR-3; [9]) was greater than 100 µM, the inhibition of growth at 10 µM (IGROV-1) was 61.9% and the GI50 (CCRF-CEM) was greater than 100 µM. It also gave a TGI (CCRF-CEM) greater than 100 µM, a CC50 (CCRF-CEM; [9]) greater than 100 µM and an inhibition of growth at 10 µM (NCI-H522) of 42.1%.
